{"source": "ChEMBL document CHEMBL3621137", "about": "“Novel 3-Substituted 7-Phenylpyrrolo[3,2-f]quinolin-9(6H)-ones as Single Entities with Multitarget Antiproliferative Activity” (J Med Chem, 2015)", "key": {"HT-29": {"test_system": "HT-29", "assay": "Cytotoxicity against human HT-29 cells after 72 hrs by MTT assay", "type": "functional", "conditions": "HT-29, 72 h", "method_in_brief": "(§1)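 Leukemic lines grown in RPMI-1640, solid-tumor lines in DMEM, both with 10% FBS, 2 mM glutamine and antibiotics, at 37 °C in 5% CO2. Seeded at 8 × 10^3 cells/well and exposed to a concentration range 24 h later. Survival read by MTT. GI50 is the concentration inhibiting proliferation by 50%. Mean ± SEM of at least three independent experiments.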"}, "Jurkat [1]": {"test_system": "Jurkat", "assay": "Cell cycle arrest in human Jurkat cells assessed as reduction at G1 phase at 30 nM to 250 nM after 24 hrs by flow cytometry analysis"}, "THP-1 [2]": {"test_system": "THP-1", "assay": "Cytotoxicity against human glucocorticoid-resistant THP1 cells assessed as combination index of GI50 at 100:1 ratio of Ara-C and compound after 48 hrs by MTT assay", "type": "functional", "method_in_brief": "(§2)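 Cells plated in triplicate and treated 48 h with serial dilutions of the compound combined with cytarabine, daunorubicin or dexamethasone at fixed molar ratios. Viability read by MTT. […] Mean ± SEM of three independent experiments.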"}, "[3]": {"molecular_target": "Serine/threonine-protein kinase PLK4 (Homo sapiens) (UniProt O00444)", "assay": "Inhibition of PLK4 (unknown origin) at 1 uM"}, "[4]": {"molecular_target": "Cellular tumor antigen p53 (Homo sapiens) (UniProt P04637)", "sequence (P04637 whole entry, looked up)": "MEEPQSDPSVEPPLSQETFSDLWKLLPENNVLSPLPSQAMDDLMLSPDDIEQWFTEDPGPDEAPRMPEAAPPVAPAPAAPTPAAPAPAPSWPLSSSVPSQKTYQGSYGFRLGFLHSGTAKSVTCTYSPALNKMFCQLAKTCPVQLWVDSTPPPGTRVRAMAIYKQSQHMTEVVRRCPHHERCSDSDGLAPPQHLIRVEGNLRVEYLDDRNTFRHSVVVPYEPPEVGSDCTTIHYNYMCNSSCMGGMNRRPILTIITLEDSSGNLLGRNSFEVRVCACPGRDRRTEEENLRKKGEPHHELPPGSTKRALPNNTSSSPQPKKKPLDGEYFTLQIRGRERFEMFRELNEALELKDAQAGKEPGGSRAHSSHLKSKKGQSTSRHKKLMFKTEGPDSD", "assay": "Activation of p53 in human Jurkat cells assessed as p53 phosphorylation at Ser15 residue after 24 hrs by Western blot analysis"}, "Jurkat [5]": {"test_system": "Jurkat", "assay": "Cytotoxicity against human glucocorticoid-resistant Jurkat cells assessed as combination index of GI90 at 100:1 ratio of Ara-C and compound after 48 hrs by MTT assay", "type": "functional", "method_in_brief": "as §2"}, "[6]": {"molecular_target": "Serine/threonine-protein kinase ULK1 (Homo sapiens) (UniProt O75385)", "sequence (O75385 whole entry)": "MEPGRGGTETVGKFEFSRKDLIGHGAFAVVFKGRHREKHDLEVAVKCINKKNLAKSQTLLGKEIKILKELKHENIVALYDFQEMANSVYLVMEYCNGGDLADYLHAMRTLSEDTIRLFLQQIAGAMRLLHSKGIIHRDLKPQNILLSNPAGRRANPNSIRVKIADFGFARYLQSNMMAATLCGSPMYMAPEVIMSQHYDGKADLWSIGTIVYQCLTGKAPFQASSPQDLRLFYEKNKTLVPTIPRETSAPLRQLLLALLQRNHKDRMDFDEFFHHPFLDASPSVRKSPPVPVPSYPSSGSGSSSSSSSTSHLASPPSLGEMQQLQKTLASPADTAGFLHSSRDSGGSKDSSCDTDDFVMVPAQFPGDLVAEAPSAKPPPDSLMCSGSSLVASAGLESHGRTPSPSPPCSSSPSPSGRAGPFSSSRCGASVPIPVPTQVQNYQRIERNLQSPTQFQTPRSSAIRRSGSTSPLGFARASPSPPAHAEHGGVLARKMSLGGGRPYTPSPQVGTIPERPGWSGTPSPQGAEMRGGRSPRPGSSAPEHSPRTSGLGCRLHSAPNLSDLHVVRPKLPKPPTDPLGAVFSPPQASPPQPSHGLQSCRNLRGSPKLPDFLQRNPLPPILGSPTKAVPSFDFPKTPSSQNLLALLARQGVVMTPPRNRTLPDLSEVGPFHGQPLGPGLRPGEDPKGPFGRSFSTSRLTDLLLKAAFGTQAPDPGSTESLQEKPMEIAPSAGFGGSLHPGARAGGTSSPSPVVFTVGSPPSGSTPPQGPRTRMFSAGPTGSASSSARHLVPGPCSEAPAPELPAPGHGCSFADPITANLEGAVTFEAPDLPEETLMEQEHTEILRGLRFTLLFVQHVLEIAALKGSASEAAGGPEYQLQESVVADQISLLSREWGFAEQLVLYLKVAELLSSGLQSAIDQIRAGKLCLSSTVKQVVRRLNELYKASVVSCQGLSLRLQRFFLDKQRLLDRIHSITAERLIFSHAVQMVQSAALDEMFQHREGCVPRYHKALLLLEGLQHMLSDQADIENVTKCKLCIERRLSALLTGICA", "assay": "Inhibition of ULK1 (unknown origin) at 1 uM"}, "MV4-11 [7]": {"test_system": "MV4-11", "assay": "Cytotoxicity against human glucocorticoid- sensitive MV4-11 cells assessed as combination index of GI75 at 100:1 ratio of Ara-C and compound after 48 hrs by MTT assay", "type": "functional", "method_in_brief": "as §2"}, "RS4-11": {"test_system": "RS4-11", "assay": "Induction of apoptosis in human RS4:11 cells using annexin-V/propidium iodide staining after 24 hrs by flow cytometric analysis", "type": "functional, cell-based", "method_in_brief": "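Cells were exposed to the agent at the indicated concentrations for 24 h, then stained with annexin-V-FITC plus PI and analysed by flow cytometry. Populations were scored as live (annexin−/PI−), early apoptotic (annexin+/PI−), late apoptotic (annexin+/PI+) or necrotic (annexin−/PI+). Mean ± SEM of three independent experiments.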"}, "MCF7": {"test_system": "MCF7", "assay": "Cytotoxicity against human MCF7 cells after 72 hrs by MTT assay", "type": "functional", "conditions": "MCF7, 72 h", "method_in_brief": "as §1"}, "THP-1 [8]": {"test_system": "THP-1", "assay": "Cytotoxicity against human glucocorticoid-resistant THP1 cells assessed as combination index of GI75 at 100:1 ratio of Ara-C and compound after 48 hrs by MTT assay", "type": "functional", "method_in_brief": "(§3)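 THP-1 cells in RPMI-1640 with 10% FBS, 2 mM glutamine, penicillin/streptomycin, 37 °C, 5% CO2. Plated in triplicate and exposed for 48 h to serial dilutions of the compound together with cytarabine, daunorubicin or dexamethasone at fixed molar ratios. Viability read by MTT. Combination index calculated by the Chou–Talalay method at GI50, GI75 and GI90. Mean ± SEM of three independent experiments.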"}, "[9]": {"molecular_target": "Mast/stem cell growth factor receptor Kit (Homo sapiens) (UniProt P10721)", "sequence (P10721 whole entry)": "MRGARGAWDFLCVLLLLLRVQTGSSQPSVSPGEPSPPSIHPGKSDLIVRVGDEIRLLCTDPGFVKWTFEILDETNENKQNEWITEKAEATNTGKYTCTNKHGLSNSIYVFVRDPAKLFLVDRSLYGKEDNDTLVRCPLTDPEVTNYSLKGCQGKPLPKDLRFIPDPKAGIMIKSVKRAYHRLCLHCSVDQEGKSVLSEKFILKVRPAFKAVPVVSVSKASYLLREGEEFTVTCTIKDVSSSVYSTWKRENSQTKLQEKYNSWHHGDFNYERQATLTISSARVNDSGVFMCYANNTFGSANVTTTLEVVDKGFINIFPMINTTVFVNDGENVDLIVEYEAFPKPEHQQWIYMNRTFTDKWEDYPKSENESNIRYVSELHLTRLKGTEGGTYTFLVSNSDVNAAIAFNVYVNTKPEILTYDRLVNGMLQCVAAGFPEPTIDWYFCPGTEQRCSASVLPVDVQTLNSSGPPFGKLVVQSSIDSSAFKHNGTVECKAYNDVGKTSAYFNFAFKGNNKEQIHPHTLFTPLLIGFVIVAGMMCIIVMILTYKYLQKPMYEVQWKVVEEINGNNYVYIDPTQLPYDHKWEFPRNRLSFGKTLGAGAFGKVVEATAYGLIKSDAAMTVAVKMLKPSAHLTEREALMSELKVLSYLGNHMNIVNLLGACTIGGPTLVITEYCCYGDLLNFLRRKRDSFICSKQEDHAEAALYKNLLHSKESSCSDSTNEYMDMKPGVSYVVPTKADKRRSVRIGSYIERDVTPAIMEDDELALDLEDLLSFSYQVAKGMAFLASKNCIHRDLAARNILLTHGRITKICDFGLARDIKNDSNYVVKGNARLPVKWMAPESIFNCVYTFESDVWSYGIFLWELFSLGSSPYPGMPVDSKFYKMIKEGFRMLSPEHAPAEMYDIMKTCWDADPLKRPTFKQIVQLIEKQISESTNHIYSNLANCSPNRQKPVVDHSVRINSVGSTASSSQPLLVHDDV", "assay": "Inhibition of KIT (unknown origin) at 1 uM"}, "K562": {"test_system": "K562", "assay": "Cytotoxicity against human K562 cells after 72 hrs by MTT assay", "type": "functional", "conditions": "K562, 72 h", "method_in_brief": "as §1"}, "MV4-11 [10]": {"test_system": "MV4-11", "assay": "Cytotoxicity against human glucocorticoid- sensitive MV4-11 cells assessed as combination index of GI50 at 100:1 ratio of Ara-C and compound after 48 hrs by MTT assay", "type": "functional", "method_in_brief": "as §2"}, "THP-1 [11]": {"test_system": "THP-1", "assay": "Cytotoxicity against human glucocorticoid-resistant THP1 cells assessed as combination index of GI75 at 10:1 ratio of daunorubicin and compound after 48 hrs by MTT assay", "type": "functional", "method_in_brief": "as §3"}, "Jurkat [12]": {"test_system": "Jurkat", "assay": "Induction of apoptosis in human Jurkat cells assessed as cleavage of activator caspase-9 at 0.1 to 1 uM after 24 hrs by Western blot analysis", "type": "functional, cell-based", "method_in_brief": "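Jurkat cells were treated 24 h at the indicated concentrations, then washed in ice-cold PBS and lysed. Protein was quantified by BCA and 10–20 μg loaded for SDS–PAGE and PVDF transfer. Membranes were blocked in 2% ECL-blocking solution for 2 h at room temperature. Primary antibodies were applied overnight and peroxidase-conjugated secondary for 60 min, with ECL detection. Blots were stripped and reprobed for β-actin as loading control.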"}, "MV4-11 [13]": {"test_system": "MV4-11", "assay": "Cytotoxicity against human glucocorticoid- sensitive MV4-11 cells assessed as combination index of GI90 at 10:1 ratio of dexamethasone and compound after 48 hrs by MTT assay", "type": "functional", "method_in_brief": "as §2"}, "[14]": {"test_system": "Receptor-type tyrosine-protein kinase FLT3 (Homo sapiens), P36888 [N841I]", "assay": "Inhibition of FLT3 phosphorylation at N841I residue (unknown origin) at 1 uM"}, "MV4-11 [15]": {"test_system": "MV4-11", "assay": "Cytotoxicity against human glucocorticoid- sensitive MV4-11 cells assessed as combination index of GI50 at 10:1 ratio of daunorubicin and compound after 48 hrs by MTT assay", "type": "functional", "method_in_brief": "as §2"}, "[16]": {"assay": "Cytotoxicity against human SEM cells after 72 hrs by MTT assay", "type": "functional", "method_in_brief": "as §1"}, "[17]": {"molecular_target": "Aurora kinase A (Homo sapiens) (UniProt O14965)", "assay": "Inhibition of Aurora-A (unknown origin) at 1 uM"}, "[18]": {"molecular_target": "Rhodopsin kinase GRK1 (Homo sapiens) (UniProt Q15835)", "sequence (Q15835 whole entry)": "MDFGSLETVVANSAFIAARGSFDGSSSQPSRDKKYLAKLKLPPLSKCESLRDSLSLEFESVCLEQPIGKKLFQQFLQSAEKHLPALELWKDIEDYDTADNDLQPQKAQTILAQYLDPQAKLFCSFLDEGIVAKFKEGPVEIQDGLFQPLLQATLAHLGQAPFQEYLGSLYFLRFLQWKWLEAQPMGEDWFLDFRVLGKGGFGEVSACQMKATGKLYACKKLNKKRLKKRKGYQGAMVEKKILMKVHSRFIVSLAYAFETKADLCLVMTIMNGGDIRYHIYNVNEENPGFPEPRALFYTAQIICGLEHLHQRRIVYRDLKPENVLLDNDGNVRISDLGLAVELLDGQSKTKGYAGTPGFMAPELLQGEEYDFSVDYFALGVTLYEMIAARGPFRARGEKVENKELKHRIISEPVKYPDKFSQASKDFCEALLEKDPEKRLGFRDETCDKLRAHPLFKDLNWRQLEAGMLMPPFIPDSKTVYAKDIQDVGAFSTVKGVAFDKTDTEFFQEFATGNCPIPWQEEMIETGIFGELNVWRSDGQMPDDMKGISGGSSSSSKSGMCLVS", "assay": "Inhibition of GRK1 (unknown origin) at 1 uM"}, "THP-1 [19]": {"test_system": "THP-1", "assay": "Cytotoxicity against human THP1 cells after 72 hrs by MTT assay", "type": "functional", "conditions": "THP-1, 72 h", "method_in_brief": "as §1"}, "[20]": {"molecular_target": "Serine/threonine-protein kinase NIM1 (Homo sapiens) (UniProt Q8IY84)", "sequence (Q8IY84 whole entry)": "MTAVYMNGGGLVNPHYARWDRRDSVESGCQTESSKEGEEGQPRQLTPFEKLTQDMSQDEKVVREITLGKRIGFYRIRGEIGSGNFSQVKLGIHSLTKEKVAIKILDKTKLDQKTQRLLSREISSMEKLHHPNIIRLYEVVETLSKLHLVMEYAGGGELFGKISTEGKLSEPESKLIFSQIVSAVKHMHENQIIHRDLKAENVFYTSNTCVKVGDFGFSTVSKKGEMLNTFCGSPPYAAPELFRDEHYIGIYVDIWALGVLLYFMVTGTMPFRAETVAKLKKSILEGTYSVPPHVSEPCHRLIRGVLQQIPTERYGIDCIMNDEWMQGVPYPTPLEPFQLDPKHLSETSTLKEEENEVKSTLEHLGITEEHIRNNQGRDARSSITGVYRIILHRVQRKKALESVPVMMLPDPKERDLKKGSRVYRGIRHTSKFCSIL", "assay": "Inhibition of NIM1 (unknown origin) at 1 uM"}, "[21]": {"molecular_target": "Serine/threonine-protein kinase mTOR (Homo sapiens) (UniProt P42345)", "assay": "Inhibition of mTOR in human Jurkat cells assessed as decrease of 4E-BP1 phosphorylation at Ser65 at 0.1 to 1 uM after 24 hrs by Western blot analysis", "type": "cell-based", "method_in_brief": "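Jurkat cells were exposed 24 h to the indicated concentrations and the PI3K/AKT/mTOR pathway proteins assessed by Western blot. Lysates were quantified by BCA and 10–20 μg run on SDS–PAGE, transferred to PVDF and detected by ECL. Membranes were stripped and reprobed for β-actin.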"}, "Jurkat (Homo sapiens)": {"test_system": "Jurkat (Homo sapiens)", "assay": "Decrease of phosphorylated form of cdc25C expression in human Jurkat cells at 1 uM after 24 hrs by Western blot analysis"}, "[22]": {"molecular_target": "Mitogen-activated protein kinase kinase kinase 15 (Homo sapiens) (UniProt Q6ZN16)", "sequence (Q6ZN16 whole entry)": "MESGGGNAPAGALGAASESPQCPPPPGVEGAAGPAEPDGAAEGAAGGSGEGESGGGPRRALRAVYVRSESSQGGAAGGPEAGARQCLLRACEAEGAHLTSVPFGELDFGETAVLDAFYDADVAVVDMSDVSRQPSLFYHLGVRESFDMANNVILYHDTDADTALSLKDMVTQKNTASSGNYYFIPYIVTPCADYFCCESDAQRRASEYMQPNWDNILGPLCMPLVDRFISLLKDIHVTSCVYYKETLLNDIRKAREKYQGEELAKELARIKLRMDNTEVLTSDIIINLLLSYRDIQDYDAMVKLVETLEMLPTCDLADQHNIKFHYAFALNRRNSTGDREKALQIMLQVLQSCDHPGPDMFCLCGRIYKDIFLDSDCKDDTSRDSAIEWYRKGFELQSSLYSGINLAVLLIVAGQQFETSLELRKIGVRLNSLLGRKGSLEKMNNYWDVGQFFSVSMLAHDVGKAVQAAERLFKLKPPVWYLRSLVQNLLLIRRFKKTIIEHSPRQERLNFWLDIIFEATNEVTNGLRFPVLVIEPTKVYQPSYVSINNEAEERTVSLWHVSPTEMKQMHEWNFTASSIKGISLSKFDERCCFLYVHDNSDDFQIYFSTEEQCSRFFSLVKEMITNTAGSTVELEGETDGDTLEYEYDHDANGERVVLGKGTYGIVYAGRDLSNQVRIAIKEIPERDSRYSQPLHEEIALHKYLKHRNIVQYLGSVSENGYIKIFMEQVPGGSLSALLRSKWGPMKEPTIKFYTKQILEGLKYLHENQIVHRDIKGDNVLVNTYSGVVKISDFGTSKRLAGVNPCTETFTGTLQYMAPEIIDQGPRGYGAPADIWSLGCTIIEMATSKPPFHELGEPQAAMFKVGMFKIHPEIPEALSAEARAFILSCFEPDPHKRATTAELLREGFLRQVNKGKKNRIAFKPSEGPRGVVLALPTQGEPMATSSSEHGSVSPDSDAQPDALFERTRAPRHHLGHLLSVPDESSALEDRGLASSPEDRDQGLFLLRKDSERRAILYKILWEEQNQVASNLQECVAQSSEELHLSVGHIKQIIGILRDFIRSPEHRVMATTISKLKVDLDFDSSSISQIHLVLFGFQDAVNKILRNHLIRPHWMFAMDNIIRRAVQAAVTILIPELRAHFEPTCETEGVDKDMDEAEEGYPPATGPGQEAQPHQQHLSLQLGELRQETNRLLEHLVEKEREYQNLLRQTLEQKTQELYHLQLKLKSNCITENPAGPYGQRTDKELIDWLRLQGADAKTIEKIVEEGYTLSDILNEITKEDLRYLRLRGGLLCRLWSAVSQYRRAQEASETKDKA", "assay": "Inhibition of MAP3K15 (unknown origin) at 1 uM"}, "MV4-11 [23]": {"test_system": "MV4-11", "assay": "Cytotoxicity against human glucocorticoid- sensitive MV4-11 cells assessed as combination index of GI90 at 100:1 ratio of Ara-C and compound after 48 hrs by MTT assay", "type": "functional", "method_in_brief": "as §2"}, "Jurkat [24]": {"test_system": "Jurkat", "assay": "Cytotoxicity against human glucocorticoid-resistant Jurkat cells assessed as combination index of GI50 at 10:1 ratio of dexamethasone and compound after 48 hrs by MTT assay", "type": "functional", "method_in_brief": "as §2"}}, "note": "The source made the active and inactive calls. The calls are words filed in the database; no cut-off is given here.", "data": [{"smiles": "O=C(C1CC1)n1ccc2c3c(=O)cc(-c4ccccc4)[nH]c3ccc21", "values": [{"measurement": "GI50", "setting": "HT-29", "result": 1, "unit": "nM"}, {"measurement": "Activity", "setting": "Jurkat [1]", "result": "Active"}, {"measurement": "CI", "setting": "THP-1 [2]", "result": 0.14}, {"measurement": "inhibition", "setting": "[3]", "result": "> 50", "unit": "%"}, {"measurement": "Activity", "setting": "[4]", "result": "Dose-dependent effect"}, {"measurement": "CI", "setting": "Jurkat [5]", "result": 14.7}, {"measurement": "inhibition", "setting": "[6]", "result": 50, "unit": "%"}, {"measurement": "CI", "setting": "MV4-11 [7]", "result": 0.38}, {"measurement": "Activity", "setting": "RS4-11", "result": "Dose-dependent effect"}, {"measurement": "GI50", "setting": "MCF7", "result": 5, "unit": "nM"}, {"measurement": "CI", "setting": "THP-1 [8]", "result": 0.15}, {"measurement": "inhibition", "setting": "[9]", "result": "> 50", "unit": "%"}, {"measurement": "GI50", "setting": "K562", "result": 6, "unit": "nM"}, {"measurement": "CI", "setting": "MV4-11 [10]", "result": 0.09}, {"measurement": "CI", "setting": "THP-1 [11]", "result": 0.17}, {"measurement": "Activity", "setting": "Jurkat [12]", "result": "Active"}, {"measurement": "CI", "setting": "MV4-11 [13]", "result": 0.25}, {"measurement": "inhibition", "setting": "[14]", "result": 50, "unit": "%"}, {"measurement": "CI", "setting": "MV4-11 [15]", "result": 0.22}, {"measurement": "GI50", "setting": "[16]", "result": 0.4, "unit": "nM"}, {"measurement": "inhibition", "setting": "[17]", "result": "> 50", "unit": "%"}, {"measurement": "inhibition", "setting": "[18]", "result": 50, "unit": "%"}, {"measurement": "GI50", "setting": "THP-1 [19]", "result": 74, "unit": "nM"}, {"measurement": "inhibition", "setting": "[20]", "result": "> 50", "unit": "%"}, {"measurement": "inhibition", "setting": "[21]", "result": "Active"}, {"measurement": "Activity", "setting": "Jurkat (Homo sapiens)", "result": "Active"}, {"measurement": "inhibition", "setting": "[22]", "result": "> 50", "unit": "%"}, {"measurement": "CI", "setting": "MV4-11 [23]", "result": 1.8}, {"measurement": "CI", "setting": "Jurkat [24]", "result": 0.67}]}]}
